From ChEMBL document CHEMBL2346560, “Structure and function of a potent lipopolysaccharide-binding antimicrobial and anti-inflammatory peptide” (J Med Chem, 2013)
In brackets after ≈: the same amount, converted by molar mass. Activity calls are given as the source filed them. The rule behind the calls is not given here. Bridge positions count the residues as written; N and C are the ends. Peptide text beside a SMILES is read from it.

Assays:
[1] = tested on: RAW264.7; test: Cytotoxicity against mouse RAW264.7 cells at >25 ug/mL after 24 hrs by MTT assay; format: cell-based; settings: raw264.7, 24 h
[2] = tested on: Staphylococcus aureus; test: Antibacterial activity against Staphylococcus aureus ATCC 2592 after 16 hrs by broth dilution method; format: functional; settings: ATCC 2592, 16 h
Summary of the method: (§1)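 MIC read-out, reported in µg/mL with µM equivalents. Each value is the mean of three independent experiments, each run in duplicate.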

[3] = tested on: Escherichia coli; test: Antibacterial activity against Escherichia coli ATCC 25922 treated with MgCl2 after 16 hrs by broth dilution method; format: functional; settings: ATCC 25922, 16 h
Summary of the method: (§2)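 Salt sensitivity of the MIC. Peptide was tested in water, NaCl, CaCl2, MgCl2 or PBS (Na2HPO4-NaH2PO4, pH 7.4), with every salt at 150 mM. Values are means of three independent experiments, each run in duplicate.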

[4] = tested on: Escherichia coli; test: Bactericidal activity against Escherichia coli ATCC 25922 at 5 times MIC after 60 mins by colony counting assay (reference value: 296 CFU); format: functional
[5] = tested on: Candida albicans; test: Antifungal activity against Candida albicans ATCC 2002 after 16 hrs by broth dilution method; format: functional; settings: ATCC 2002, 16 h; summary of the method: as §1
[6] = tested on: RAW264.7; test: Antiinflammatory activity in mouse RAW264.7 cells assessed as inhibition of LPS-induced NO production at 5 ug/mL after 24 hrs by spectrophotometric analysis relative to control; format: functional; settings: RAW264.7, 24 h
Summary of the method: (§3)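 RAW 264.7 cells (1 × 10^7) in RPMI-1640 with 10% FBS and penicillin/streptomycin were treated with peptide (2.5, 5, 10, 20 µg/mL) with or without LPS (E. coli 055:B5, 100 ng/mL) for 24 h. Medium nitrite was measured with Griess reagent at A540 against a NaNO2 standard curve. Control was LPS alone. Mean ± SEM of three separate experiments.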

[7] = tested on: Escherichia coli; test: Bactericidal activity against Escherichia coli ATCC 25922 at 5 times MIC after 120 mins by colony counting assay (reference value: 1868.3 CFU); format: functional
[8] = tested on: Staphylococcus aureus; test: Antibacterial activity against Staphylococcus aureus ATCC 2592 treated with MgCl2 after 16 hrs by broth dilution method; format: functional; settings: ATCC 2592, 16 h; summary of the method: as §2
[9] = tested on: Pseudomonas aeruginosa; test: Antibacterial activity against Pseudomonas aeruginosa ATCC 27853 treated with water after 16 hrs by broth dilution method; format: functional; settings: ATCC 27853, 16 h; summary of the method: as §2
[10] = tested on: RAW264.7; test: Antiinflammatory activity in mouse RAW264.7 cells assessed as inhibition of LPS-induced NO production at 2.5 ug/mL after 24 hrs by spectrophotometric analysis relative to control; format: functional; settings: RAW264.7, 24 h; summary of the method: as §3
[11] = tested on: Staphylococcus aureus; test: Antibacterial activity against Staphylococcus aureus ATCC 2592 treated with PBS after 16 hrs by broth dilution method; format: functional; settings: ATCC 2592, 16 h; summary of the method: as §2
[12] = Toxicity in human RBC assessed as induction of hemolysis at 50 ug/mL after 30 mins relative to control; format: cell-based, Erythrocyte; settings: red blood cells (RBC), read-out: Activity
Summary of the method: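 Human red blood cells incubated with peptide. Hemoglobin release read as absorbance at 540 nm and expressed against 1% Triton X-100 as positive control.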

[13] = tested on: Pseudomonas aeruginosa; test: Antibacterial activity against ampicillin, benzylpencillin-resistant Pseudomonas aeruginosa 08031205 after 16 hrs by broth dilution method; format: functional; settings: Pseudomonas aeruginosa, 08031205, 16 h; summary of the method: as §1
[14] = tested on: Lipopolysaccharide (LPS); test: Binding affinity to Escherichia coli 055:B5 lipopolysaccharide by NMR titration assay
Summary of the method: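 2D TOCSY NMR titration: peptide 2.5 mM in 95% H2O/TFE-d3 (6:4, v/v) with 5% D2O, pH 6.2, 25 °C, alone or with LPS from E. coli 055:B5 (2.5 mM : 1 µg and 2.5 mM : 5 µg). Readout is the ratio of amide proton peak heights, free versus LPS-bound, per residue.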

[15] = tested on: RAW264.7; test: Antiinflammatory activity in mouse RAW264.7 cells assessed as inhibition of LPS-induced NFkappaB translocation from cytoplasm to nucleus preincubated for 1 hr prior to LPS-challenge measured after 3 hrs by Western blotting analysis; format: functional, cell-based
Summary of the method: (§4)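 RAW 264.7 cells (1 × 10^6/well) were serum-starved in RPMI-1640 for 16 h. They were pretreated with peptide (0, 5, 10, 20 µg/mL) for 1 h, then given LPS (E. coli 055:B5, 0 or 100 ng/mL) for 3 h. Cells were washed in ice-cold PBS, and cytoplasmic or nuclear fractions were blotted for TLR4, JNK, NF-κB p65 and β-actin. Control was LPS alone.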

[16] = tested on: Escherichia coli; test: Bactericidal activity against Escherichia coli ATCC 25922 at MIC after 5 mins by colony counting assay (reference value: 47.7 CFU); format: functional
[17] = tested on: Candida albicans; test: Antifungal activity against Candida albicans ATCC 2002 treated with CaCl2 after 16 hrs by broth dilution method; format: functional; settings: ATCC 2002, 16 h; summary of the method: as §2
[18] = tested on: Escherichia coli; test: Bactericidal activity against Escherichia coli ATCC 25922 at 10 times MIC after 120 mins by colony counting assay (reference value: 1868.3 CFU); format: functional
[19] = tested on: Candida albicans; test: Antifungal activity against ampicillin, benzylpencillin-resistant Candida albicans 080227710 after 16 hrs by broth dilution method; format: functional; settings: Candida albicans, 080227710, 16 h; summary of the method: as §1
[20] = tested on: RAW264.7; test: Antiinflammatory activity in mouse RAW264.7 cells assessed as inhibition of LPS-induced NO production at 10 ug/mL after 24 hrs by spectrophotometric analysis relative to control; format: functional; settings: RAW264.7, 24 h; summary of the method: as §3
[21] = tested on: Candida albicans; test: Antifungal activity against ampicillin, benzylpencillin-resistant Candida albicans 08030809 after 16 hrs by broth dilution method; format: functional; settings: Candida albicans, 08030809, 16 h; summary of the method: as §1
[22] = tested on: RAW264.7; test: Antiinflammatory activity in mouse RAW264.7 cells assessed as inhibition of LPS-induced IL6 production at 20 ug/mL after 24 hrs by ELISA relative to control; format: functional; settings: RAW264.7, 24 h
Summary of the method: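 RAW 264.7 cells (2 × 10^5) were plated and allowed to adhere. They were given peptide (2.5, 5, 10, 20 µg/mL) with or without LPS (E. coli 055:B5, 20 ng/mL) for 24 h. Supernatant TNF-α, IL-6 and MCP-1 were measured by ELISA at A450. Controls were LPS alone and untreated cells. Mean ± SEM of three separate experiments.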

[23] = tested on: Escherichia coli; test: Bactericidal activity against Escherichia coli ATCC 25922 at MIC after 40 mins by colony counting assay (reference value: 131.7 CFU); format: functional
[24] = tested on: RAW264.7; test: Antiinflammatory activity in mouse RAW264.7 cells assessed as inhibition of LPS-induced JNK2 expression preincubated for 1 hr prior to LPS-challenge measured after 3 hrs by Western blotting analysis; format: functional, cell-based; summary of the method: as §4
[25] = tested on: Escherichia coli; test: Bactericidal activity against Escherichia coli ATCC 25922 at MIC after 10 mins by colony counting assay (reference value: 58.3 CFU); format: functional
[26] = tested on: Escherichia coli; test: Antibacterial activity against Escherichia coli ATCC 25922 treated with PBS after 16 hrs by broth dilution method; format: functional; settings: ATCC 25922, 16 h; summary of the method: as §2
[27] = tested on: Escherichia coli; test: Antibacterial activity against ampicillin, benzylpencillin-resistant Escherichia coli 08A852 after 16 hrs by broth dilution method; format: functional; settings: 08A852, 16 h; summary of the method: as §1
[28] = tested on: Escherichia coli; test: Bactericidal activity against Escherichia coli ATCC 25922 at 10 times MIC after 10 mins by colony counting assay (reference value: 58.3 CFU); format: functional
[29] = tested on: Pseudomonas aeruginosa; test: Antibacterial activity against ampicillin, benzylpencillin-resistant Pseudomonas aeruginosa 08031014 after 16 hrs by broth dilution method; format: functional; settings: Pseudomonas aeruginosa, 08031014, 16 h; summary of the method: as §1

With `CC[C@H](C)[C@H](NC(=O)[C@H](Cc1cnc[nH]1)NC(=O)[C@H](CO)NC(=O)[C@@H](NC(=O)[C@@H](NC(=O)[C@@H](NC(=O)[C@@H](NC(=O)[C@H](CCCNC(=N)N)NC(=O)[C@H](CC(C)C)NC(=O)[C@H](CCCCN)NC(=O)[C@H](CCC(=O)O)NC(=O)[C@H](CCCCN)NC(=O)[C@H](CC(C)C)NC(=O)[C@H](CCCCN)NC(=O)[C@@H]1CSSC[C@H](NC(=O)[C@H](CCCCN)NC(=O)[C@@H](N)CCCNC(=N)N)C(=O)N[C@@H](CC(N)=O)C(=O)N[C@@H](Cc2ccccc2)C(=O)N[C@@H](CC(C)C)C(=O)N1)[C@@H](C)O)C(C)C)[C@@H](C)CC)[C@@H](C)O)C(=O)N[C@@H](CC(=O)O)C(=O)N[C@@H](CCCCN)C(=O)N[C@H](C(=O)N[C@@H](CC(C)C)C(=O)N[C@@H](CCCNC(=N)N)C(=O)N1CCC[C@H]1C(=O)N[C@@H](CCC(N)=O)C(=O)NCC(=O)O)C(C)C` (H-RKCNFLCKLKEKLRTVITSHIDKVLRPQG-OH; disulfide 3-7) the Activity [1] was “Toxic”, the MIC [2] was 2.74 µM (≈ 9.38 µg/mL) and the MIC [3] was 2.35 µg/mL (≈ 0.686 µM). For the same compound, the CFU [4] was 0, the MIC [5] was 1.37 µM (≈ 4.69 µg/mL) and the inhibition at 5 µg/mL [6] was 30%. The CFU [7] was 0, the MIC [8] was 9.38 µg/mL (≈ 2.74 µM) and the MIC [9] was 18.8 µg/mL (≈ 5.48 µM). The inhibition at 2.5 µg/mL [10] was 17%, the MIC [11] was 4.69 µg/mL (≈ 1.37 µM) and the hemolysis at 0.5 h, 50 ug/mL [12] was 5.5%. The MIC [13] was 2.74 µM (≈ 9.38 µg/mL), the Activity [14] was “Active” and the inhibition [15] was “Dose-dependent effect”. The CFU [16] was 37.3, the MIC [17] was 2.35 µg/mL (≈ 0.686 µM) and the CFU [18] was 0. It also gave an MIC [19] of 5.48 µM (≈ 18.8 µg/mL), an inhibition at 10 µg/mL [20] of 50% and an MIC [21] of 1.37 µM (≈ 4.69 µg/mL). The inhibition at 20 µg/mL [22] was 86%, the CFU [23] was 0 and the inhibition [24] was “Dose-dependent effect”. For the same compound, the CFU [25] was 23.7, the MIC [26] was 2.35 µg/mL (≈ 0.686 µM) and the MIC [27] was 1.37 µM (≈ 4.69 µg/mL). It also gave a CFU [28] of 0 and an MIC [29] of 10.9 µM (≈ 37.5 µg/mL).
